Reference: ChEMBL document CHEMBL2311361, “Diminutive effect on T and B-cell proliferation of non-cytotoxic α-santonin derived 1,2,3-triazoles: a report” (Eur J Med Chem, 2013)

experiment: Cytotoxicity against in Balb/c mouse B cells at 10^-6 M after 48 hrs by MTT assay; type: cell-based; details: 1 µM
How it was run: (§1)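 Spleens taken aseptically from Balb/c mice (18–22 g). Single-cell suspension made in incomplete RPMI, RBCs lysed with Tris-ammonium chloride, cells washed, resuspended in complete RPMI and checked for viability by trypan blue. Cells seeded at 1 × 10⁶ cells/mL. Compounds in DMSO tested at 1×10⁻⁴, 1×10⁻⁵ and 1×10⁻⁶ M, 48 h, 37 °C, 5% CO₂.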

| Structure (SMILES) | Activity |
| --- | --- |
| COc1cc(-n2nncc2COc2cc(C)c3c(c2C)[C@@H]2OC(=O)[C@@H](C)[C@@H]2CC3)cc(OC)c1OC | Non-toxic |
| Cc1cc(OCc2cnnn2-c2cccc(O)c2)c(C)c2c1CC[C@H]1[C@H](C)C(=O)O[C@@H]21 | Toxic |
| Cc1cc(OCc2cnnn2-c2ccc(Cl)nc2)c(C)c2c1CC[C@H]1[C@H](C)C(=O)O[C@@H]21 | Toxic |
| Cc1cc(OCc2cnnn2-c2ccc3c(c2)OCO3)c(C)c2c1CC[C@H]1[C@H](C)C(=O)O[C@@H]21 | Non-toxic |

experiment: Cytotoxicity against in Balb/c mouse B cells at 10^-5 M after 48 hrs by MTT assay; type: cell-based; details: 10 µM; how it was run: as §1

| Structure (SMILES) | Activity |
| --- | --- |
| COc1cc(-n2nncc2COc2cc(C)c3c(c2C)[C@@H]2OC(=O)[C@@H](C)[C@@H]2CC3)cc(OC)c1OC | Non-toxic |
| Cc1cc(OCc2cnnn2-c2cccc(O)c2)c(C)c2c1CC[C@H]1[C@H](C)C(=O)O[C@@H]21 | Non-toxic |
| Cc1cc(OCc2cnnn2-c2ccc(Cl)nc2)c(C)c2c1CC[C@H]1[C@H](C)C(=O)O[C@@H]21 | Non-toxic |
| Cc1cc(OCc2cnnn2-c2ccc3c(c2)OCO3)c(C)c2c1CC[C@H]1[C@H](C)C(=O)O[C@@H]21 | Non-toxic |

experiment: Cytotoxicity against in Balb/c mouse T cells at 10^-6 M after 48 hrs by MTT assay; type: cell-based; details: t-cell, 1 µM; how it was run: as §1

| Structure (SMILES) | Activity |
| --- | --- |
| COc1cc(-n2nncc2COc2cc(C)c3c(c2C)[C@@H]2OC(=O)[C@@H](C)[C@@H]2CC3)cc(OC)c1OC | Non-toxic |
| Cc1cc(OCc2cnnn2-c2cccc(O)c2)c(C)c2c1CC[C@H]1[C@H](C)C(=O)O[C@@H]21 | Toxic |
| Cc1cc(OCc2cnnn2-c2ccc(Cl)nc2)c(C)c2c1CC[C@H]1[C@H](C)C(=O)O[C@@H]21 | Toxic |
| Cc1cc(OCc2cnnn2-c2ccc3c(c2)OCO3)c(C)c2c1CC[C@H]1[C@H](C)C(=O)O[C@@H]21 | Non-toxic |

experiment: Cytotoxicity against in Balb/c mouse T cells at 10^-5 M after 48 hrs by MTT assay; type: cell-based; details: t-cell, 10 µM; how it was run: as §1

| Structure (SMILES) | Activity |
| --- | --- |
| COc1cc(-n2nncc2COc2cc(C)c3c(c2C)[C@@H]2OC(=O)[C@@H](C)[C@@H]2CC3)cc(OC)c1OC | Non-toxic |
| Cc1cc(OCc2cnnn2-c2cccc(O)c2)c(C)c2c1CC[C@H]1[C@H](C)C(=O)O[C@@H]21 | Non-toxic |
| Cc1cc(OCc2cnnn2-c2ccc(Cl)nc2)c(C)c2c1CC[C@H]1[C@H](C)C(=O)O[C@@H]21 | Non-toxic |
| Cc1cc(OCc2cnnn2-c2ccc3c(c2)OCO3)c(C)c2c1CC[C@H]1[C@H](C)C(=O)O[C@@H]21 | Non-toxic |

experiment: Cytotoxicity against in Balb/c mouse T cells at 10^-4 M after 48 hrs by MTT assay; type: cell-based; details: t-cell, 100 µM; how it was run: as §1

| Structure (SMILES) | Activity |
| --- | --- |
| COc1cc(-n2nncc2COc2cc(C)c3c(c2C)[C@@H]2OC(=O)[C@@H](C)[C@@H]2CC3)cc(OC)c1OC | Non-toxic |
| Cc1cc(OCc2cnnn2-c2cccc(O)c2)c(C)c2c1CC[C@H]1[C@H](C)C(=O)O[C@@H]21 | Non-toxic |
| Cc1cc(OCc2cnnn2-c2ccc(Cl)nc2)c(C)c2c1CC[C@H]1[C@H](C)C(=O)O[C@@H]21 | Non-toxic |
| Cc1cc(OCc2cnnn2-c2ccc3c(c2)OCO3)c(C)c2c1CC[C@H]1[C@H](C)C(=O)O[C@@H]21 | Non-toxic |

experiment: Cytotoxicity against in Balb/c mouse B cells at 10^-4 M after 48 hrs by MTT assay; type: cell-based; details: 100 µM; how it was run: as §1

| Structure (SMILES) | Activity |
| --- | --- |
| COc1cc(-n2nncc2COc2cc(C)c3c(c2C)[C@@H]2OC(=O)[C@@H](C)[C@@H]2CC3)cc(OC)c1OC | Non-toxic |
| Cc1cc(OCc2cnnn2-c2cccc(O)c2)c(C)c2c1CC[C@H]1[C@H](C)C(=O)O[C@@H]21 | Non-toxic |
| Cc1cc(OCc2cnnn2-c2ccc(Cl)nc2)c(C)c2c1CC[C@H]1[C@H](C)C(=O)O[C@@H]21 | Non-toxic |
| Cc1cc(OCc2cnnn2-c2ccc3c(c2)OCO3)c(C)c2c1CC[C@H]1[C@H](C)C(=O)O[C@@H]21 | Non-toxic |

experiment: Immunostimulant activity in Balb/c mouse B cells assessed as inhibition of LPS-induced cell proliferation at 10^-6 M after 48 hrs by MTT assay; type: functional; details: not given; how it was run: as §1

| Structure (SMILES) | inhibition at 1 µM [%] |
| --- | --- |
| Cc1cc(OCc2cnnn2-c2ccc(Cl)nc2)c(C)c2c1CC[C@H]1[C@H](C)C(=O)O[C@@H]21 | 45.7 |

experiment: Immunostimulant activity in Balb/c mouse B cells assessed as inhibition of LPS-induced cell proliferation at 10^-4 M after 48 hrs by MTT assay; type: functional; details: not given; how it was run: as §1

| Structure (SMILES) | inhibition at 100 µM [%] |
| --- | --- |
| Cc1cc(OCc2cnnn2-c2ccc(Cl)nc2)c(C)c2c1CC[C@H]1[C@H](C)C(=O)O[C@@H]21 | 75.7 |

experiment: Immunostimulant activity in Balb/c mouse T cells assessed as inhibition of concanavalin A-induced cell proliferation at 10^-5 M after 48 hrs by MTT assay; type: functional; details: not given; how it was run: as §1

| Structure (SMILES) | inhibition at 10 µM [%] |
| --- | --- |
| Cc1cc(OCc2cnnn2-c2cccc(O)c2)c(C)c2c1CC[C@H]1[C@H](C)C(=O)O[C@@H]21 | 22.5 |
| Cc1cc(OCc2cnnn2-c2ccc(Cl)nc2)c(C)c2c1CC[C@H]1[C@H](C)C(=O)O[C@@H]21 | 12.8 |

experiment: Immunostimulant activity in Balb/c mouse T cells assessed as inhibition of concanavalin A-induced cell proliferation at 10^-4 M after 48 hrs by MTT assay; type: functional; details: Mus musculus, Balb/c, T-cell, 48 h; how it was run: as §1

| Structure (SMILES) | inhibition at 100 µM [%] |
| --- | --- |
| Cc1cc(OCc2cnnn2-c2ccc(Cl)nc2)c(C)c2c1CC[C@H]1[C@H](C)C(=O)O[C@@H]21 | 8.57 |

experiment: Immunosuppressive activity in Balb/c mouse B cells assessed as inhibition of LPS-induced cell proliferation at 10^-6 M after 48 hrs by MTT assay; type: functional; details: not given; how it was run: as §1

| Structure (SMILES) | inhibition at 1 µM [%] |
| --- | --- |
| COc1cc(-n2nncc2COc2cc(C)c3c(c2C)[C@@H]2OC(=O)[C@@H](C)[C@@H]2CC3)cc(OC)c1OC | 16.8 |
| Cc1cc(OCc2cnnn2-c2cccc(O)c2)c(C)c2c1CC[C@H]1[C@H](C)C(=O)O[C@@H]21 | 19.2 |
| Cc1cc(OCc2cnnn2-c2ccc3c(c2)OCO3)c(C)c2c1CC[C@H]1[C@H](C)C(=O)O[C@@H]21 | 14.7 |

experiment: Immunosuppressive activity in Balb/c mouse B cells assessed as inhibition of LPS-induced cell proliferation at 10^-5 M after 48 hrs by MTT assay; type: functional; details: not given; how it was run: as §1

| Structure (SMILES) | inhibition at 10 µM [%] |
| --- | --- |
| COc1cc(-n2nncc2COc2cc(C)c3c(c2C)[C@@H]2OC(=O)[C@@H](C)[C@@H]2CC3)cc(OC)c1OC | 26.3 |
| Cc1cc(OCc2cnnn2-c2cccc(O)c2)c(C)c2c1CC[C@H]1[C@H](C)C(=O)O[C@@H]21 | 7.5 |
| Cc1cc(OCc2cnnn2-c2ccc(Cl)nc2)c(C)c2c1CC[C@H]1[C@H](C)C(=O)O[C@@H]21 | 8.57 |
| Cc1cc(OCc2cnnn2-c2ccc3c(c2)OCO3)c(C)c2c1CC[C@H]1[C@H](C)C(=O)O[C@@H]21 | 50.5 |

experiment: Immunosuppressive activity in Balb/c mouse B cells assessed as inhibition of LPS-induced cell proliferation at 10^-4 M after 48 hrs by MTT assay; type: functional; details: not given; how it was run: as §1

| Structure (SMILES) | inhibition at 100 µM [%] |
| --- | --- |
| COc1cc(-n2nncc2COc2cc(C)c3c(c2C)[C@@H]2OC(=O)[C@@H](C)[C@@H]2CC3)cc(OC)c1OC | 14.7 |
| Cc1cc(OCc2cnnn2-c2cccc(O)c2)c(C)c2c1CC[C@H]1[C@H](C)C(=O)O[C@@H]21 | 9.16 |
| Cc1cc(OCc2cnnn2-c2ccc3c(c2)OCO3)c(C)c2c1CC[C@H]1[C@H](C)C(=O)O[C@@H]21 | 32.6 |

experiment: Immunosuppressive activity in Balb/c mouse T cells assessed as inhibition of concanavalin A-induced cell proliferation at 10^-6 M after 48 hrs by MTT assay; type: functional; details: Mus musculus, Balb/c, T-cell, 48 h; how it was run: as §1

| Structure (SMILES) | inhibition at 1 µM [%] |
| --- | --- |
| COc1cc(-n2nncc2COc2cc(C)c3c(c2C)[C@@H]2OC(=O)[C@@H](C)[C@@H]2CC3)cc(OC)c1OC | 20 |
| Cc1cc(OCc2cnnn2-c2cccc(O)c2)c(C)c2c1CC[C@H]1[C@H](C)C(=O)O[C@@H]21 | 5.83 |
| Cc1cc(OCc2cnnn2-c2ccc(Cl)nc2)c(C)c2c1CC[C@H]1[C@H](C)C(=O)O[C@@H]21 | 20.8 |
| Cc1cc(OCc2cnnn2-c2ccc3c(c2)OCO3)c(C)c2c1CC[C@H]1[C@H](C)C(=O)O[C@@H]21 | 29.5 |

experiment: Immunosuppressive activity in Balb/c mouse T cells assessed as inhibition of concanavalin A-induced cell proliferation at 10^-5 M after 48 hrs by MTT assay; type: functional; details: not given; how it was run: as §1

| Structure (SMILES) | inhibition at 10 µM [%] |
| --- | --- |
| COc1cc(-n2nncc2COc2cc(C)c3c(c2C)[C@@H]2OC(=O)[C@@H](C)[C@@H]2CC3)cc(OC)c1OC | 14.7 |
| Cc1cc(OCc2cnnn2-c2ccc3c(c2)OCO3)c(C)c2c1CC[C@H]1[C@H](C)C(=O)O[C@@H]21 | 45.3 |

experiment: Immunosuppressive activity in Balb/c mouse T cells assessed as inhibition of concanavalin A-induced cell proliferation at 10^-4 M after 48 hrs by MTT assay; type: functional; details: not given; how it was run: as §1

| Structure (SMILES) | inhibition at 100 µM [%] |
| --- | --- |
| COc1cc(-n2nncc2COc2cc(C)c3c(c2C)[C@@H]2OC(=O)[C@@H](C)[C@@H]2CC3)cc(OC)c1OC | 16.8 |
| Cc1cc(OCc2cnnn2-c2cccc(O)c2)c(C)c2c1CC[C@H]1[C@H](C)C(=O)O[C@@H]21 | 10 |
| Cc1cc(OCc2cnnn2-c2ccc3c(c2)OCO3)c(C)c2c1CC[C@H]1[C@H](C)C(=O)O[C@@H]21 | 29.5 |
